According to ChEMBL document CHEMBL5058577, “EUbOPEN Chemogenomics Library 2 (Multiplex)” (2022):

Test system: Fibroblast
Test: Multiplex assay against human fibroblast
Format: toxicity, cell-based
Method in brief: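 Tubulin, mitochondrial-mass and membrane-permeability phenotypes are per cents of healthy-nucleus cells. Cells were gated by CellPathfinder machine learning into Hoechst high-intensity objects or normal cells, normal cells into healthy, pyknosed or fragmented nuclei, and pyknosed cells into mitotic or apoptotic. Before that, live cells stained at seeding with Hoechst33342, BioTracker Green Microtubule Cytoskeleton Dye, MitoTracker Red and Annexin V Alexa Fluor 680 were imaged on a CQ1 microscope at 37°C and 5% CO2 after compound addition.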

[1] = 12 h, 1 µM, compound concentration 1 uM, replicate 1
[2] = 12 h, 1 µM, compound concentration 1 uM, replicate 2
[3] = 12 h, 10 µM, compound concentration 10 uM, replicate 1
[4] = 12 h, 10 µM, compound concentration 10 uM, replicate 2
[5] = 24 h, 1 µM, compound concentration 1 uM, replicate 1
[6] = 24 h, 1 µM, compound concentration 1 uM, replicate 2
[7] = 24 h, 10 µM, compound concentration 10 uM, replicate 1
[8] = 24 h, 10 µM, compound concentration 10 uM, replicate 2
[9] = 48 h, 1 µM, compound concentration 1 uM, replicate 1
[10] = 48 h, 1 µM, compound concentration 1 uM, replicate 2
[11] = 48 h, 10 µM, compound concentration 10 uM, replicate 1
[12] = 48 h, 10 µM, compound concentration 10 uM, replicate 2

Br.CS(=O)(=O)Nc1c(O)ccc2c1CCCC2C1=NCCN1 (configuration not stated)
Population Apoptotic (%) [1]: 17% | Population Fragmented Nuclei (%) [1]: 9% | Population Healthy Nuclei (%) [1]: 76% | Population Hoechst High Intensity Objects (%) [1]: 1% | Population Membrane Permeable-Phenotype (%) [1]: 0% | Population Mitochondria Different-Phenotype (%) [1]: 5% | Population Mitotic Cells (%) [1]: 82% | Population Normal (%) [1]: 98% | Population Pyknosed Nuclei (%) [1]: 14% | Population Tubulin-Different-Phenotype (%) [1]: 20% | Total Cell Count [1]: 167 | Population Apoptotic (%) [2]: 31% | Population Fragmented Nuclei (%) [2]: 32% | Population Healthy Nuclei (%) [2]: 47% | Population Hoechst High Intensity Objects (%) [2]: 8% | Population Membrane Permeable-Phenotype (%) [2]: 7% | Population Mitochondria Different-Phenotype (%) [2]: 8% | Population Mitotic Cells (%) [2]: 68% | Population Normal (%) [2]: 91% | Population Pyknosed Nuclei (%) [2]: 19% | Population Tubulin-Different-Phenotype (%) [2]: 38% | Total Cell Count [2]: 192 | Population Apoptotic (%) [3]: 38% | Population Fragmented Nuclei (%) [3]: 20% | Population Healthy Nuclei (%) [3]: 47% | Population Hoechst High Intensity Objects (%) [3]: 6% | Population Membrane Permeable-Phenotype (%) [3]: 1% | Population Mitochondria Different-Phenotype (%) [3]: 7% | Population Mitotic Cells (%) [3]: 61% | Population Normal (%) [3]: 93% | Population Pyknosed Nuclei (%) [3]: 31% | Population Tubulin-Different-Phenotype (%) [3]: 21% | Total Cell Count [3]: 148 | Population Apoptotic (%) [4]: 33% | Population Fragmented Nuclei (%) [4]: 38% | Population Healthy Nuclei (%) [4]: 45% | Population Hoechst High Intensity Objects (%) [4]: 0% | Population Membrane Permeable-Phenotype (%) [4]: 12% | Population Mitochondria Different-Phenotype (%) [4]: 5% | Population Mitotic Cells (%) [4]: 66% | Population Normal (%) [4]: 99% | Population Pyknosed Nuclei (%) [4]: 16% | Population Tubulin-Different-Phenotype (%) [4]: 43% | Total Cell Count [4]: 129 | Population Apoptotic (%) [5]: 56% | Population Fragmented Nuclei (%) [5]: 12% | Population Healthy Nuclei (%) [5]: 77% | Population Hoechst High Intensity Objects (%) [5]: 1% | Population Membrane Permeable-Phenotype (%) [5]: 0% | Population Mitochondria Different-Phenotype (%) [5]: 3% | Population Mitotic Cells (%) [5]: 43% | Population Normal (%) [5]: 98% | Population Pyknosed Nuclei (%) [5]: 10% | Population Tubulin-Different-Phenotype (%) [5]: 16% | Total Cell Count [5]: 159 | Population Apoptotic (%) [6]: 33% | Population Fragmented Nuclei (%) [6]: 25% | Population Healthy Nuclei (%) [6]: 60% | Population Hoechst High Intensity Objects (%) [6]: 7% | Population Membrane Permeable-Phenotype (%) [6]: 2% | Population Mitochondria Different-Phenotype (%) [6]: 7% | Population Mitotic Cells (%) [6]: 66% | Population Normal (%) [6]: 92% | Population Pyknosed Nuclei (%) [6]: 14% | Population Tubulin-Different-Phenotype (%) [6]: 41% | Total Cell Count [6]: 180 | Population Apoptotic (%) [7]: 48% | Population Fragmented Nuclei (%) [7]: 16% | Population Healthy Nuclei (%) [7]: 60% | Population Hoechst High Intensity Objects (%) [7]: 3% | Population Membrane Permeable-Phenotype (%) [7]: 0% | Population Mitochondria Different-Phenotype (%) [7]: 2% | Population Mitotic Cells (%) [7]: 51% | Population Normal (%) [7]: 96% | Population Pyknosed Nuclei (%) [7]: 23% | Population Tubulin-Different-Phenotype (%) [7]: 24% | Total Cell Count [7]: 148 | Population Apoptotic (%) [8]: 41% | Population Fragmented Nuclei (%) [8]: 41% | Population Healthy Nuclei (%) [8]: 44% | Population Hoechst High Intensity Objects (%) [8]: 0% | Population Membrane Permeable-Phenotype (%) [8]: 10% | Population Mitochondria Different-Phenotype (%) [8]: 10% | Population Mitotic Cells (%) [8]: 58% | Population Normal (%) [8]: 99% | Population Pyknosed Nuclei (%) [8]: 13% | Population Tubulin-Different-Phenotype (%) [8]: 41% | Total Cell Count [8]: 130 | Population Apoptotic (%) [9]: 57% | Population Fragmented Nuclei (%) [9]: 14% | Population Healthy Nuclei (%) [9]: 76% | Population Hoechst High Intensity Objects (%) [9]: 4% | Population Membrane Permeable-Phenotype (%) [9]: 4% | Population Mitochondria Different-Phenotype (%) [9]: 3% | Population Mitotic Cells (%) [9]: 42% | Population Normal (%) [9]: 95% | Population Pyknosed Nuclei (%) [9]: 8% | Population Tubulin-Different-Phenotype (%) [9]: 24% | Total Cell Count [9]: 167 | Population Apoptotic (%) [10]: 38% | Population Fragmented Nuclei (%) [10]: 26% | Population Healthy Nuclei (%) [10]: 61% | Population Hoechst High Intensity Objects (%) [10]: 5% | Population Membrane Permeable-Phenotype (%) [10]: 0% | Population Mitochondria Different-Phenotype (%) [10]: 9% | Population Mitotic Cells (%) [10]: 61% | Population Normal (%) [10]: 94% | Population Pyknosed Nuclei (%) [10]: 12% | Population Tubulin-Different-Phenotype (%) [10]: 41% | Total Cell Count [10]: 177 | Population Apoptotic (%) [11]: 61% | Population Fragmented Nuclei (%) [11]: 22% | Population Healthy Nuclei (%) [11]: 61% | Population Hoechst High Intensity Objects (%) [11]: 6% | Population Membrane Permeable-Phenotype (%) [11]: 1% | Population Mitochondria Different-Phenotype (%) [11]: 2% | Population Mitotic Cells (%) [11]: 38% | Population Normal (%) [11]: 93% | Population Pyknosed Nuclei (%) [11]: 15% | Population Tubulin-Different-Phenotype (%) [11]: 21% | Total Cell Count [11]: 145 | Population Apoptotic (%) [12]: 33% | Population Fragmented Nuclei (%) [12]: 48% | Population Healthy Nuclei (%) [12]: 44% | Population Hoechst High Intensity Objects (%) [12]: 1% | Population Membrane Permeable-Phenotype (%) [12]: 3% | Population Mitochondria Different-Phenotype (%) [12]: 9% | Population Mitotic Cells (%) [12]: 66% | Population Normal (%) [12]: 98% | Population Pyknosed Nuclei (%) [12]: 7% | Population Tubulin-Different-Phenotype (%) [12]: 45% | Total Cell Count [12]: 127
